Source: PubChem BioAssay (Broad Institute)
A selection: hits, their analogues and other compounds. The true share with any hit is near 2.3%.
F508del corr – correctors of CFTR F508del function in bronchial epithelial cells; CFBE cells, YFP halide quenching; stimulated with forskolin plus potentiator P3; % fluorescence drop versus neutral controls; activity (quench increase), % at 7.58 µM; 350,000 compounds, 0.36% hits; AID 720511;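 active means mean added fluorescence quench of at least 8% versus neutral control, with both replicates also reaching 8%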;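 further: cells transiently co-express mutant CFTR-F508del with the halide-sensitive YFP; corrector assay measuring rescue of mutant channel to the surface after 24 h compound exposure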
C2C12 statin – suppressors of simvastatin-induced myotoxicity in C2C12 myotubes; rescue of ATP level, % at 7.49 µM; 330,000 compounds, 0.78% hits; ATP luminescence, 48 h; scaled: DMSO 0, geranylgeraniol control 100;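 active means mean ATP rescue above about 67%, or every replicate alone reaching that limit, limit read from the data, passing the limit was not always enough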;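 further: myotubes were challenged with 10 µM simvastatin during compound exposure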
ERp5 inh – ERp5 (human) disulfide isomerase inhibition | Q15084 | ERp5 insulin aggregation, absorbance 650 nm, 90 min | inhibition, % at 9.99 µM | 350,000 compounds, 0.05% hits;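 active means mean replicate inhibition above about 25%, with every replicate also reaching it, limit read from the data, passing the limit was not always enough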
Target sequence (Q15084 whole entry, looked up): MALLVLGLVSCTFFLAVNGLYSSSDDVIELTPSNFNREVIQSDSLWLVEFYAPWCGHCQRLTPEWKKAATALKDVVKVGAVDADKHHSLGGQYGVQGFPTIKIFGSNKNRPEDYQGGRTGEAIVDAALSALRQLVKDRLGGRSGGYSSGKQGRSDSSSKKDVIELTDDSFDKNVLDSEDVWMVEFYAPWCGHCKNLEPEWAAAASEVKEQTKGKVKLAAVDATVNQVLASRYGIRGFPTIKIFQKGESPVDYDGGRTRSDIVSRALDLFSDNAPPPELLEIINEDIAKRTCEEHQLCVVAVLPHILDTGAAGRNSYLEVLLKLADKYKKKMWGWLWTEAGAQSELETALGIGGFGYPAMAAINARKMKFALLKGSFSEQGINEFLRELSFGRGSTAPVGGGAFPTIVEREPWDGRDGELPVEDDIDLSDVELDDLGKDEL
PDI inh – PDI (human) enzyme inhibition; P07237; AID 588391; inhibition, % at 10 µM; 350,000 compounds, 0.052% hits; PDI insulin aggregation turbidity, A650, 90 min;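 active means mean inhibition across replicates of 30% or more, whatever share of single replicates reach that level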
DENV2 CPE rescue – protects cells from dengue virus 2 cytopathic effect; DENV2-infected cells, cytopathic effect rescue, plate reader; CPE inhibition, % at 9.99 µM; 350,000 compounds, 1.7% hits; AID 651640; in the data active means CPE inhibition above about 20%, passing the limit was not always enough; tested in BHK-21 cells;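 further: 0% = median of neutral control wells and 100% = median of positive control wells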
Cneo AK release – Cryptococcus neoformans lysis via adenylate kinase release | C. neoformans lysis, adenylate kinase release luminescence, 4 h; normalised: neutral wells 0, clomiphene wells 100 | lysis activity, % at 15 µM | 360,000 compounds, 0.2% hits;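 active means mean lysis activity across replicates of at least 80%, whatever share of replicates individually reach that level; inactive means mean lysis activity below 80%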
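Assay system: Cryptococcus neoformans yeast cells / Dosing: single-point compound dose / Timing: 4 h at 37 °C static, read 1 h later / Measured by: luminescence of released adenylate kinase using an AK detection reagent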
* marks the source's active call; other numbers are inactive results; ? = inconclusive; nt = not tested or not shown; ! = a repeat was not active.

SMILES	F508del corr	C2C12 statin	ERp5 inh	PDI inh	DENV2 CPE rescue	Cneo AK release
CO[C@H]1CN(C)C(=O)c2cc(NC(=O)CC(F)(F)F)ccc2OC[C@H](C)N(C(=O)C2CCCCC2)C[C@@H]1C	1	nt	15	nt	-2	nt
C[C@H](CO)N1C[C@H](C)[C@H](CN(C)S(=O)(=O)c2ccc(Cl)cc2)OCCCC[C@H](C)Oc2ccc(NC(=O)NC3CCCCC3)cc2C1=O	-6	nt	-5	nt	50*	-4
Cn1c(=O)n(C)c2cc(N3CCOCC3)c(NC(=O)c3ccc(F)cc3)cc21	1	7	2	9	42*	-4
CC1(c2ccc3ccccc3c2)CCC(=O)O1 (stereo not given)	8.7*	nt	4	-6	22*	nt
Cc1ccc(S(=O)(=O)Nc2ccc3c(c2)C(=O)N([C@H](C)CO)C[C@H](C)[C@H](CN(C)S(C)(=O)=O)OCCCC[C@H](C)O3)cc1	-1	nt	-1	nt	18	0
COc1cccc2c1C(=O)c1c(O)c3c(c(O)c1C2=O)C[C@@](O)(C(C)=O)C[C@@H]3O[C@H]1C[C@H](N)[C@H](O)[C@H](C)O1	75*	-167	5	10	1	-1
O=C(C[C@@H]1CC[C@H](NS(=O)(=O)c2ccc(F)cc2)[C@H](CO)O1)N1CCc2ccccc2C1	2	-1	-8	nt	-7	-3
OCC[C@H]1C[C@@H](O)[C@H](O)[C@]2(Cc3ccccc3CCO2)O1	1	-6	-6	-7	47*	1
O=C(NCC1CCCCC1)[C@@H]1[C@@H](CO)[C@@H]2Cn3c(cccc3=O)[C@H]1N2CCc1ccccc1	nt	-38	2	nt	110*	-1
O=C(COC(=O)CN1C(=O)C2CCCCC2C1=O)Nc1cc(S(=O)(=O)N2CCOCC2)ccc1Cl (stereo not given)	-2	nt	0	-2	88*	nt
NC(=S)N/N=C/c1ccc(-c2cc(Cl)ccc2Cl)o1	-1	-25	?	3	nt	111*
Nc1ncnc2nc(SCc3ccccc3)[nH]c12	nt	99*	nt	-12	nt	1
COc1cc(C(N)=O)ccc1OCc1ccccc1	nt	117*	nt	-8	nt	2
C[C@@H]1CN([C@H](C)CO)S(=O)(=O)c2ccc(-c3ccc(C#N)cc3)cc2O[C@H]1CN(C)Cc1ccccn1	12*	-8	2	nt	0	-1
C[C@@H]1CN([C@H](C)CO)C(=O)c2cc(NC(=O)Nc3cccc4ccccc34)ccc2O[C@H]1CN(C)C	0	7	4	nt	8	0
CCNC(=O)N(C)C[C@H]1N[C@@](CC)(C(=O)OC)[C@H]2C(=O)N(Cc3ccccc3)C(=O)[C@@H]12	-1	3	4	5	29*	1
C[C@@H]1CN([C@@H](C)CO)C(=O)c2c(c3ccccc3n2C)-c2ccccc2CO[C@H]1CN(C)Cc1cccc2c1OCCCO2	1	nt	-7	nt	21*	nt
CCN(C(=O)COC(=O)c1cnc(C)cn1)C1CCCCC1	nt	135*	nt	6	nt	-1
Cc1ccc([C@@H]2CC=C(C(=O)O)[C@H](c3cccc(Cl)c3)N2S(=O)(=O)c2ccccc2C)cc1	1	32	-1	0	7	6
C#CCOCCOCCOCCNc1nc(N2CCN(C(=O)[C@H](CCCCN)n3cc(CCCC)nn3)CC2)nc(N2CCN(C(=O)[C@H](Cc3ccc(O)cc3)n3cc(CCO)nn3)CC2)n1	nt	-5	nt	129*	nt	-1
CCOc1cccc(N2C(=O)CC(NCc3ccc(S(N)(=O)=O)cc3)C2=O)c1 (stereo not given)	nt	78*	nt	-6	nt	2
Cc1noc(C)c1S(=O)(=O)Nc1ccc2c(c1)C(=O)N([C@@H](C)CO)C[C@H](C)[C@H](CN(C)C(=O)CCCN(C)C)OCCCC[C@H](C)O2	-3	nt	nt	nt	73*	-11
Cc1ccc(O)c(C(=O)c2cc(C#N)c(=O)n(CC3CCCO3)c2)c1 (stereo not given)	nt	95*	nt	2	nt	nt
Cc1ccc(NC(=O)Nc2ccc3c(c2)C(=O)N(C)[C@H]2CC[C@H](CC(=O)O)O[C@@H]2CO3)cc1	-3	-4	1	nt	-10	-2
CCCN(CCC)CCCNC(=O)c1cc2c(=O)[nH]c3ccccc3c2n1C	0	nt	0	5	29*	nt
SMILES	F508del corr	C2C12 statin	ERp5 inh	PDI inh	DENV2 CPE rescue	Cneo AK release
C[C@@H]1CN([C@H](C)CO)C(=O)c2cc(/C=C/c3ccccc3)cnc2O[C@@H]1CN(C)S(C)(=O)=O	-2	-11	-3	nt	-3	87*
COc1ccc(S(=O)(=O)NC2CC3CCC2C3)cc1 (stereo not given)	-2	2	4	-26	1	2
Cc1ccc(S(=O)(=O)Nc2ccc3c(c2)C(=O)N([C@@H](C)CO)C[C@@H](C)[C@@H](CN(C)S(=O)(=O)c2cccs2)O3)cc1	-1	0	4	nt	-2	-1
Cc1ccccc1N1Cc2ccccc2C1=O	0	13	1	2	37*	0
COc1cccc(S(=O)(=O)NCc2ccc(C(=O)Nc3ccc(C)cc3)cc2)c1	nt	95*	nt	6	nt	-6
COc1cccc(NC(=O)N2CC3(C2)[C@H](c2ccccc2)[C@@H](CO)N3C(=O)C2CCCC2)c1	-2	nt	3	nt	9	nt
O=C(C[C@H]1CC[C@H]2[C@@H](COC[C@H](O)CN2C(=O)Nc2ccccc2)O1)NC1Cc2ccccc2C1	-3	-2	-5	nt	-5	-6
COc1ccc(Cl)cc1N1C(=O)CC(N2CCN(S(=O)(=O)c3ccccc3F)CC2)C1=O (stereo not given)	-1	-1	-2	8	37*	3
CN(C)CC#Cc1ccc([C@H]2[C@H]3CN(C(=O)c4ccc5c(c4)OCO5)CCCCN3[C@H]2CO)cc1	-2	-10	2	nt	11	0
CN(C)S(=O)(=O)c1ccc(C(=O)NCCOc2ccccc2)cc1	nt	nt	nt	-4	nt	-2
COc1cccc(-c2ccc([C@@H]3[C@@H](CO)N4C(=O)CN(C(=O)C5CC5)C[C@@H]34)cc2)c1	5	nt	1	nt	6	nt
COc1ccc(OC)c(S(=O)(=O)N(C(C)=O)c2ccc3oc(=O)sc3c2)c1	1	nt	0	-3	1	nt
CCC(=O)Nc1ccc2c(c1)OC[C@@H](C)N(CCc1ccccc1)C[C@H](C)[C@H](OC)CN(C)C2=O	-2	nt	nt	nt	-3	nt
C[C@]12CCCC(=O)N1CCc1c2[nH]c2ccccc12	0	nt	0	nt	5	3
COC(=O)[C@@H]1[C@@H](CO)[C@@H]2Cn3c(cccc3=O)[C@@H]2N1C(=O)C1CCC1	-1	24	-1	nt	-3	-3
